SMILES strings stand for the structures. The source made the active and inactive calls. The calls are words filed in the database; no cut-off is given here. Some results are limits rather than exact numbers.

The target of one assay is T1, Choline kinase alpha (Homo sapiens, UniProt P35790). The experiment in a line: Inhibition of CHKA in human HCT116 cells assessed as [3H]phosphocholine formation using [3H]choline chloride as substrate at 2.4 +/-1 uM incubated for 1 hr prior to substrate addition measured after 1 hr by scintillation counting analysis. The class given is cell-based. To be noted: HCT-116. The procedure, abridged:
(§1)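 HCT-116 cells pretreated 1 h with 0.16, 0.8, 4, 20 or 100 µM inhibitor. Then pulsed 1 h with [3H]choline chloride (0.5 µCi/mL). Cells washed in cold PBS and extracted with methanol/chloroform. Choline removed with tetraphenylborate in heptan-4-one. Aqueous phosphocholine counted by liquid scintillation and compared with untreated controls.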
Target sequence in this assay (P35790 whole entry, looked up): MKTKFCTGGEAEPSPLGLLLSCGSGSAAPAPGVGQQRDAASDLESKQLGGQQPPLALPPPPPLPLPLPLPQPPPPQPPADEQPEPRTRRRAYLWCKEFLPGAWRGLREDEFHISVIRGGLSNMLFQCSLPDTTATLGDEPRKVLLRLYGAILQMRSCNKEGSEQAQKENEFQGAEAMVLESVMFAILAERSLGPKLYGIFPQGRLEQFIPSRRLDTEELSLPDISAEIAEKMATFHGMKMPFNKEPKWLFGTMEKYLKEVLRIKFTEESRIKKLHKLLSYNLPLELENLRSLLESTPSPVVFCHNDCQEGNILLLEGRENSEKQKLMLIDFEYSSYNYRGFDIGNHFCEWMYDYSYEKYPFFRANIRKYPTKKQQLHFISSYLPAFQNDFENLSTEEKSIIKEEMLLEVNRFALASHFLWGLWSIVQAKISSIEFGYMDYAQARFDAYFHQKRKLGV
On to `CN(C)c1cc[n+](CCCCCCCCCCCC[n+]2ccc(N(C)C)cc2)cc1`, for which the inhibition was over 75%.

As to `CN(C)c1cc[n+](CCCCCCCCCCCCCC[n+]2ccc(N(C)C)cc2)cc1`, the inhibition was over 75%.

A further assay deals with T1, Choline kinase alpha. The experiment in a line: Inhibition of CHKA in human HCT116 cells assessed as [3H]phosphocholine formation using [3H]choline chloride as substrate at 6.5 +/-4 uM incubated for 1 hr prior to substrate addition measured after 1 hr by scintillation counting analysis. To be noted: HCT-116. The class given is cell-based. The procedure, abridged: as §1
Target sequence in this assay (P35790 whole entry, looked up): as above
As to `CN(C)c1cc[n+](CCCCCCCCCCCC[n+]2ccc(N(C)C)cc2)cc1`, the inhibition was over 75%.

As for `CN(C)c1cc[n+](CCCCCCCCCCCCCC[n+]2ccc(N(C)C)cc2)cc1`, the inhibition was over 75%.

Another assay concerns A549. The experiment in a line: Growth inhibition of human A549 cells overexpressing CHKA2 after 72 hrs by sulforhodamine assay. The class given is functional. To be noted: A549, 72 h. The method in brief:
(§2)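 A549 (DMEM) or HCT-116 (RPMI-1640) cells in 10% FCS, 37°C, 5% CO2. Cells treated 24 h after seeding with 9 inhibitor concentrations, six replicates, for 72 h. Fixed with 10% TCA, stained with 0.4% SRB, read at 540 nm. GI50 from variable-slope sigmoidal fit of percent-of-control curves.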
On to `CN(C)c1cc[n+](CCCCCCCCCCCCn2cnc3c(N)ncnc32)cc1`, for which growth was halved (GI50) at 5.3 µM.

`CN(C)c1cc[n+](CCCCCCCCCCCC[n+]2ccc(N(C)C)cc2)cc1`: the 50% growth inhibitory concentration (GI50) was 0.38 µM.

`CN(C)c1cc[n+](CCCCCCCCCCCCCC[n+]2ccc(N(C)C)cc2)cc1` registered a GI50 of 0.33 µM. This GI50 and that of the compound before are within 1.5-fold of each other.

With `CN(C)c1cc[n+](CCCCCCCC[n+]2ccc(N(C)C)cc2)cc1`, the 50% growth inhibitory concentration (GI50) was 3.3 µM.

In turn, `CN(C)c1cc[n+](CCCCCCCCC[n+]2ccc(N(C)C)cc2)cc1` came in with a 50% growth inhibitory concentration (GI50) of 4 µM.

Consider `CN(C)c1cc[n+](CCCCCCCCCC[n+]2ccc(N(C)C)cc2)cc1`, for which the GI50 came to 4.2 µM.

As to `CN(C)c1cc[n+](CCCCCCCCCCC[n+]2ccc(N(C)C)cc2)cc1`, the GI50 was 1.6 µM. This GI50 lies about 2.6-fold lower than the previous one.

As to `CN(C)c1cc[n+](CCCCCCCCCCCCn2cnc3ccccc32)cc1`, growth was halved (GI50) at 1.3 µM.

In a further assay the target is T1, Choline kinase alpha. The experiment in a line: Inhibition of CHKA in human HCT116 cells assessed as [3H]phosphocholine formation using [3H]choline chloride as substrate incubated for 1 hr prior to substrate addition measured after 1 hr by scintillation counting analysis. The class given is cell-based, HCT-116.
Details: not given
The procedure, abridged:
as §1
Consider `CN(C)c1cc[n+](CCCCCCCCCCCC[n+]2ccc(N(C)C)cc2)cc1`, for which the EC50 is 1.3 µM.

Turning to `CN(C)c1cc[n+](CCCCCCCCCCCCCC[n+]2ccc(N(C)C)cc2)cc1`, the 50% effective concentration (EC50) was found to be 0.52 µM.

Staying with this assay, now noted: HCT-116.
Regarding `CN(C)c1cc[n+](CCCCCCCCCCCC[n+]2ccc(N(C)C)cc2)cc1`, the inhibition entry is “Dose-dependent effect”.

Regarding `CN(C)c1cc[n+](CCCCCCCCCCCCCC[n+]2ccc(N(C)C)cc2)cc1`, the inhibition entry is “Dose-dependent effect”.

The next assay has as its system HCT-116. Nature of the assay: Growth inhibition of human HCT116 cells overexpressing CHKA2 after 72 hrs by sulforhodamine assay. The class given is functional. To be noted: HCT-116, 72 h. The procedure, abridged:
as §2
Consider `CN(C)c1cc[n+](CCCCCCCCCCCCn2cnc3c(N)ncnc32)cc1`, for which the 50% growth inhibitory concentration (GI50) was 4.1 µM.

Regarding `CN(C)c1cc[n+](CCCCCCCCCCCC[n+]2ccc(N(C)C)cc2)cc1`, the concentration for 50% growth inhibition (GI50) was 0.64 µM.

`CN(C)c1cc[n+](CCCCCCCCCCCCCC[n+]2ccc(N(C)C)cc2)cc1` showed a concentration for 50% growth inhibition (GI50) of 0.29 µM.

For `CN(C)c1cc[n+](CCCCCCCC[n+]2ccc(N(C)C)cc2)cc1`, the GI50 was found to be 2.5 µM.

Take `CN(C)c1cc[n+](CCCCCCCCC[n+]2ccc(N(C)C)cc2)cc1`: the 50% growth inhibitory concentration (GI50) came out at 2.6 µM.

In the case of `CN(C)c1cc[n+](CCCCCCCCCC[n+]2ccc(N(C)C)cc2)cc1`, the GI50 turned out to be 2.8 µM. This GI50 and that of the compound before are within 1.5-fold of each other.

Compound `CN(C)c1cc[n+](CCOCCOCCOCC[n+]2ccc(N(C)C)cc2)cc1` came in with a concentration for 50% growth inhibition (GI50) of over 1000 µM.

`CN(C)c1cc[n+](CCOCCOCCOCCn2cnc3ccccc32)cc1` displayed a concentration for 50% growth inhibition (GI50) of over 1000 µM.

On to `CN(C)c1cc[n+](CCCCCCCCCCC[n+]2ccc(N(C)C)cc2)cc1`, for which it took 2 µM to inhibit growth by half (GI50).

`CN(C)c1cc[n+](CCCCCCCCCCCCn2cnc3ccccc32)cc1` displayed a GI50 of 0.69 µM.

For a further assay, the species on record is Homo sapiens. Nature of the assay: Mixed inhibition of recombinant delta49N CHKA2 (unknown origin) using choline as substrate by Lineweaver-burk plot analysis in presence of ATP.
Details: not given
With `CN(C)c1cc[n+](CCCCCCCCCCCCn2cnc3c(N)ncnc32)cc1`, the inhibition entry was “Active”.

Another assay is filed under the species Homo sapiens. The experiment in a line: Competitive inhibition of recombinant delta49N CHKA2 (unknown origin) using 72 uM choline as substrate by Lineweaver-burk plot analysis in presence of 10 uM to 5 mM ATP.
Details: not given
Take `CN(C)c1cc[n+](CCCCCCCCCCCC[n+]2ccc(N(C)C)cc2)cc1`: the inhibition entry was “inactive”.

For the next assay, the species on record is Homo sapiens. Nature of the assay: Competitive inhibition of recombinant delta49N CHKA2 (unknown origin) using 40 uM to 20 mM choline as substrate by Lineweaver-burk plot analysis in presence of 450 uM ATP.
Details: not given
With `CN(C)c1cc[n+](CCCCCCCCCCCC[n+]2ccc(N(C)C)cc2)cc1`, the inhibition entry is “Active”.

Target in the next assay: not listed separately
The experiment in a line: Inhibition of recombinant delta49N CHKA2 (unknown origin) assessed as ADP formation using choline as substrate by enzyme coupled assay. The arrangement: species or system Homo sapiens.
Details: not given
The procedure, abridged: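 Δ49N CHKA2 (20 ng) with 72 µM choline and 450 µM ATP (both at KM) in 100 mM Tris pH 7.5, 100 mM KCl, 10 mM MgCl2. Coupled system: 500 µM PEP, pyruvate kinase, LDH, 250 µM NADH. Inhibitor at varying concentrations. ADP formation followed as NADH loss at 340 nm. IC50 from variable-slope sigmoidal least-squares fit.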
Regarding `CN(C)c1cc[n+](CCCCCCCCCCCCn2cnc3c(N)ncnc32)cc1`, the half-inhibitory concentration (IC50) stood at 0.8 µM.

In the case of `CN(C)c1cc[n+](CCCCCCCCCCCC[n+]2ccc(N(C)C)cc2)cc1`, the IC50 was determined as 0.27 µM.

Turning to `CN(C)c1cc[n+](CCCCCCCCCCCCCC[n+]2ccc(N(C)C)cc2)cc1`, the half-maximal inhibitory concentration (IC50) worked out at 0.15 µM.

Consider `CN(C)c1cc[n+](CCCCCCCC[n+]2ccc(N(C)C)cc2)cc1`, for which the IC50 amounted to 2.7 µM.

As for `CN(C)c1cc[n+](CCCCCCCCC[n+]2ccc(N(C)C)cc2)cc1`, the IC50 is 1.3 µM.

Turning to `CN(C)c1cc[n+](CCCCCCCCCC[n+]2ccc(N(C)C)cc2)cc1`, the half-maximal inhibitory concentration (IC50) turned out to be 0.67 µM.

Turning to `CN(C)c1cc[n+](CCCCCCCCCCC[n+]2ccc(N(C)C)cc2)cc1`, the IC50 was determined as 0.29 µM.

As for `CN(C)c1cc[n+](CCCCCCCCCCCCn2cnc3ccccc32)cc1`, the IC50 came to 5.1 µM.
